These results are taken from ChEMBL document CHEMBL4619802, “Discovery and Characterization of Pure RhlR Antagonists against Pseudomonas aeruginosa Infections” (J Med Chem, 2020).

In assay [1] the target is T1, HTH-type quorum-sensing regulator RhlR (Pseudomonas aeruginosa (strain ATCC 15692 / PAO1 / 1C / PRS 101 / LMG12228)) (UniProt P54292).
T1 sequence (whole entry): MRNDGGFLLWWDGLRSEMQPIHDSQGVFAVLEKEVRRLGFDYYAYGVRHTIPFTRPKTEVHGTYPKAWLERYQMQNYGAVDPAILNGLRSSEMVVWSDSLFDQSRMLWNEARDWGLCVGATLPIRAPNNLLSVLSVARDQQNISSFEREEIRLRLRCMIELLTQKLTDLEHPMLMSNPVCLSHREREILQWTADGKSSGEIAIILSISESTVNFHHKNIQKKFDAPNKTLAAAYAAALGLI
The assay can be described thus: Agonist activity at Pseudomonas aeruginosa RhlR expressed in Escherichia coli DH5alpha assessed as relative protein activity at 100 uM incubated for 1.5 hrs by luminescence reporter gene assay relative to control.

Assay [2] deals with T1, HTH-type quorum-sensing regulator RhlR (Pseudomonas aeruginosa (strain ATCC 15692 / PAO1 / 1C / PRS 101 / LMG12228)). The assay can be described thus: Antagonist activity at Pseudomonas aeruginosa RhlR expressed in Escherichia coli DH5alpha assessed as relative protein activity at 100 uM incubated for 1.5 hrs in presence of N-butyryl-L-homoserine lactone by luminescence reporter gene assay relative to control. Details: scale not given: the % may be the effect or the level left. The gist of the method: (§1)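 E. coli DH5α sdiA mutant carrying RhlR and rhlA::lacZ plasmids, at OD595 0.3 in LB. Compound given with BHL (10 µM per footnote) and 0.4% arabinose, 37 °C for 1.5 h.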

Assay [3] shares this target. The assay can be described thus: Antagonist activity at RhlR in Pseudomonas aeruginosa assessed as rhamnolipid production at 100 uM incubated for 24 hrs by Orcinol staining based assay relative to control. The arrangement: scale not given: the % may be the effect or the level left.
Assay [4] has the same target. In words: Antagonist activity at RhlR in Pseudomonas aeruginosa assessed as rhamnolipid production at 10 uM incubated for 24 hrs by Orcinol staining based assay relative to control. The arrangement: scale not given: the % may be the effect or the level left.
Assay [5] deals with Pseudomonas aeruginosa. The assay can be described thus: Antibacterial activity against Pseudomonas aeruginosa assessed as bacterial growth at 100 uM incubated for 24 hrs relative to control. It is filed as functional. The gist of the method:
(§2)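 P. aeruginosa overnight culture (OD595 1.0) diluted 1:20 in AB medium (pH 7.5, 1% glucose, casamino acids, arginine) with compound, in borosilicate bottles, 37 °C for 24 h without shaking. Growth taken as OD595 of the suspended culture. Attached cells washed twice with PBS, stained with 0.1% crystal violet for 10 min, dye eluted in ethanol and read at 545 nm.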

The test system of assay [6] is Pseudomonas aeruginosa. The assay can be described thus: Antibacterial activity against Pseudomonas aeruginosa assessed as bacterial growth at 10 uM incubated for 24 hrs relative to control. Format: functional. In outline: as §2
Assay [7] concerns the target T1, HTH-type quorum-sensing regulator RhlR (Pseudomonas aeruginosa (strain ATCC 15692 / PAO1 / 1C / PRS 101 / LMG12228)). The assay can be described thus: Modulation of RhlR in Pseudomonas aeruginosa assessed as biofilm formation at 100 uM incubated for 24 hrs under static condition by crystal violet staining based assay relative to control.
For assay [8] the target is unchanged. The assay can be described thus: Agonist activity at Pseudomonas aeruginosa RhlR expressed in Escherichia coli DH5alpha assessed as relative protein activity at 1000 uM incubated for 1.5 hrs by luminescence reporter gene assay relative to control.
Assay [9] has the same target. In words: Modulation of RhlR in Pseudomonas aeruginosa assessed as biofilm formation at 10 uM incubated for 24 hrs under static condition by crystal violet staining based assay relative to control.
The target is the same in assay [10]. The assay can be described thus: Antagonist activity at Pseudomonas aeruginosa RhlR expressed in Escherichia coli DH5alpha assessed as relative protein activity at 10 uM incubated for 1.5 hrs in presence of N-butyryl-L-homoserine lactone by luminescence reporter gene assay relative to control. The arrangement: scale not given: the % may be the effect or the level left. In outline: as §1

Activity calls are given as the source filed them. No cut-off for these calls is given here.

On to `CCCCCC(=O)/C=C/c1ccc(O)c(OC)c1`, for which the Activity in [1] worked out at 2%; in [2] it was 41%.
Consider `CCCC(O)CC(=O)/C=C/c1ccc(OC)c(OC)c1` (centres undefined), for which the Activity was 1% in assay [1] and 69% in [2].
For `CCCC[C@@H](O)C#Cc1ccc(F)c(F)c1` the same measures were 3% and 67%.
The matching figures for `CCCC(O)CC(=O)CCc1ccc(F)c(OC)c1` (centres undefined): 1% and 79%.
For `CCCC(O)CC(=O)/C=C/c1cccc(O)c1` (centres undefined) the same measures were 2% and 78%.
Turning to `CCCCCC(=O)/C=C/c1ccc(F)c(F)c1`, the Activity in assay [3] came out at 62%; in [4], 64%; in the assay with Pseudomonas aeruginosa [5], 103%; in the assay with Pseudomonas aeruginosa [6], 103%; in assay [7], 61%; in assay [8], 3%. In addition, the Activity in assay [9] came to 80%; in assay [10], 53%; in assay [1] it was 4%; in assay [2] it was 51%.
As to `CCCC(O)CC(=O)/C=C/c1ccccc1` (centres undefined), the Activity in assay [1] worked out at 4%; in assay [2] it was 93%.
Consider `CCCCCCCC(O)CC(=O)CCc1ccc(O)c(OC)c1` (centres undefined), for which the Activity came to 2% in assay [1] and 90% in assay [2].
As for `CCCC(O)CC(=O)/C=C/c1ccc(F)c(F)c1` (centres undefined), the Activity was 50% in [3]; 63% in [4]; 105% with Pseudomonas aeruginosa [5]; 101% in the assay on Pseudomonas aeruginosa [6]; 53% in assay [7]; 5% in [8]. For the same compound, the Activity in [9] turned out to be 72%; in [10] it was 60%; in assay [1] it was 2%; in assay [2], 20%.
For the compound `CCCC(O)CC(=O)CCc1ccc(OC)c(OC)c1` (centres undefined), the Activity came to 1% in assay [1] and 94% in assay [2].
As for `CCCCC[C@H](O)C#Cc1ccc(O)c(OC)c1`, the result in the assay with Pseudomonas aeruginosa [5] was inactive. For the same compound, the outcome in [9] was Active. The results for the Activity in [1] and in assay [2] were 3% and 34%, respectively.
Consider `CCCC(O)CC(=O)CCc1ccc(F)cc1` (centres undefined), for which the Activity in assay [1] was 2%; in assay [2] it was 51%.
As for `CCCCCCCCC(O)CC(=O)CCc1ccc(O)c(OC)c1` (centres undefined), the outcome with Pseudomonas aeruginosa [5] was inactive. Moreover, the result in assay [9] was Active. For the same compound, the values for the Activity in assay [1] and in assay [2] were 2% and 41%, respectively.
In the case of `CCCC(O)CC(=O)/C=C/c1ccc(C)c(C)c1` (centres undefined), the Activity in [1] came out at 2%; in assay [2], 72%.
As for `CCCC(O)CC(=O)CCc1cccc(O)c1` (centres undefined), the Activity is 2% in assay [1] and 81% in assay [2].
The matching figures for `CCCCCC(=O)CCc1ccc(F)c(F)c1`: 4% and 55%.
For `CCCCCC(=O)CCc1ccc(O)c(OC)c1` the same measures were 2% and 49%.
Consider `CCCCCC(O)C#Cc1ccc(O)c(OC)c1` (racemic), for which the outcome with Pseudomonas aeruginosa [5] was inactive. In [9], the result was Active. For the same compound, the Activity in assay [1] was found to be 3%; in assay [2], 32%.
Take `CCCCCC(O)/C=C\c1ccc(O)c(OC)c1` (centres undefined): the Activity in assay [1] came to 3%; in assay [2], 79%.
The matching figures for `CCCCCC(O)C#Cc1ccc(F)c(F)c1` (racemic): 3% and 74%.
The matching figures for `CCCC(O)CC(=O)CCc1ccc(N(C)C)cc1` (centres undefined): 1% and 74%.
For `CCCC(O)CC(=O)CCc1ccccc1` (centres undefined) the same measures were 4% and 88%.
`CCCC(O)CC(=O)CCc1cccc(OC)c1` (centres undefined): the Activity amounted to 2% in assay [1] and 90% in assay [2].
The matching figures for `CCCC(O)CC(=O)/C=C/c1ccc(Cl)cc1` (centres undefined): 1% and 64%.
The matching figures for `CCCC(O)CC(=O)/C=C/c1ccc(O)c(F)c1` (centres undefined): 2% and 60%.
As to `CCCCC(O)C#Cc1ccc(F)c(F)c1` (racemic), the Activity in [1] amounted to 4%; in assay [2] it was 71%.
For `CCCC(O)CC(=O)/C=C/c1ccc(F)cc1` (centres undefined) the same measures were 1% and 33%.
The matching figures for `CCCC(O)CC(=O)CCc1ccc(Cl)cc1` (centres undefined): 2% and 69%.
The matching figures for `CCCC(O)CC(=O)/C=C/c1ccc(O)c(OCC)c1` (centres undefined): 1% and 91%.
As for `CCCC(O)CC(=O)CCc1ccc(O)c(O)c1` (centres undefined), the Activity in [1] turned out to be 2%; in assay [2], 47%.
For `CCCCCC(O)CCc1ccc(F)c(F)c1` (centres undefined) the same measures were 5% and 61%.
Consider `CCCC(O)CC(=O)/C=C/c1ccc(O)cc1` (centres undefined), for which the outcome in the assay with Pseudomonas aeruginosa [5] was inactive. Besides, the result in assay [9] was Active. Besides, the Activity in [1] is 1%; in [2], 51%.
Turning to `CCCCCC(O)CCc1ccc(O)c(OC)c1` (centres undefined), the Activity was 2% in [1] and 45% in assay [2].
Take `CCCCCCCCCC(O)CC(=O)CCc1ccc(O)c(OC)c1` (centres undefined): the result with Pseudomonas aeruginosa [5] was inactive. Also, the result in assay [9] was Active. Besides, the results for the Activity in assay [1] and in assay [2] were 2% and 36%, respectively.
Take `CCCC(O)CC(=O)CCc1ccc(O)c(OCC)c1` (centres undefined): the Activity in assay [1] was 1%; in [2] it was 98%.
In the case of `CCCCC[C@@H](O)C#Cc1ccc(O)c(OC)c1`, in the assay with Pseudomonas aeruginosa [5], the result was inactive. The outcome in [9] was Active. In addition, the values for the Activity in assay [1] and in [2] were 3% and 27%, respectively.
On to `CCCC[C@H](O)C#Cc1ccc(F)c(F)c1`, for which the Activity in [1] amounted to 2%; in [2], 64%.
For `CCCC(O)CC(=O)CCc1ccc(O)cc1` (centres undefined) the same measures were 3% and 64%.
For `CCCC(O)CC(=O)CCc1ccc(OC)cc1` (centres undefined), the Activity in assay [1] came to 2%; in assay [2] it was 71%.
The matching figures for `CCCCC(O)CC(=O)CCc1ccc(O)c(OC)c1` (centres undefined): 2% and 62%.
For `CCCC(O)CC(=O)CCc1ccc(F)c(F)c1` (centres undefined), the Activity in assay [1] came to 1%; in [2], 49%.
For `CCCC(O)CC(=O)/C=C/c1ccc(C)cc1` (centres undefined) the same measures were 2% and 65%.
The matching figures for `CCCC(O)CC(=O)CCc1cc(F)cc(OC)c1` (centres undefined): 3% and 85%.
For `CCCC(O)CC(=O)/C=C/c1ccc(F)c(OC)c1` (centres undefined) the same measures were 1% and 43%.
Consider `CCCCCC(=O)C#Cc1ccc(O)c(OC)c1`, for which, in the assay with Pseudomonas aeruginosa [5], the outcome was inactive. In addition, the outcome in assay [9] was Active. In addition, the Activity turned out to be 3% in assay [1] and 29% in assay [2].
For `CCCCCCC(O)CC(=O)CCc1ccc(O)c(OC)c1` (centres undefined), the Activity in assay [1] stood at 3%; in assay [2] it was 83%.
The matching figures for `CCCCCC(O)/C=C/c1ccc(O)c(OC)c1` (centres undefined): 2% and 41%.
The matching figures for `CCCCC[C@@H](O)C#Cc1ccc(F)c(F)c1`: 3% and 72%.
On to `CCCC(O)CC(=O)/C=C/c1cc(F)cc(OC)c1` (centres undefined), for which the Activity in [1] is 3%; in [2] it was 74%.
`CCCCCC(O)/C=C/c1ccc(F)c(F)c1` (centres undefined): the Activity is 5% in [1] and 55% in assay [2].
For `CCCCC[C@H](O)C#Cc1ccc(F)c(F)c1` the same measures were 4% and 67%.
On to `CCCC(O)CC(=O)/C=C/c1ccc(OC)cc1` (centres undefined), for which the outcome in the assay with Pseudomonas aeruginosa [5] was inactive. For the same compound, in [9], the result was Active. Further, the values for the Activity in [1] and in assay [2] were 1% and 55%, respectively.
Take `CCCC(O)CC(=O)CCc1ccc(C)cc1` (centres undefined): the figures for the Activity in [1] and in assay [2] were 1% and 76%, respectively.
For `CCCC(O)CC(=O)CCc1ccc(O)c(F)c1` (centres undefined) the same measures were 1% and 73%.
The matching figures for `CCCC(O)CC(=O)/C=C/c1ccc(N(C)C)cc1` (centres undefined): 2% and 53%.
The matching figures for `CCCC(O)CC(=O)CCc1ccc(C)c(C)c1` (centres undefined): 3% and 82%.
